Compound activity as filed in PubChem BioAssay.
KCNK9 block: inhibitors of human KCNK9 two-pore domain potassium channel; AID 488922; HEK293 KCNK9, FluxOR thallium flux fluorescence; hits give low values; hit rate 1.2% among 310,000; B-score at 10 µM;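 active = ratio B-score over 3 SD below the library mean, with starting fluorescence within 5 SD of its mean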;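 also: negative B-score means less thallium flux so channel inhibition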
Target sequence (Q9NPC2 whole entry, looked up, the tested form may be a part): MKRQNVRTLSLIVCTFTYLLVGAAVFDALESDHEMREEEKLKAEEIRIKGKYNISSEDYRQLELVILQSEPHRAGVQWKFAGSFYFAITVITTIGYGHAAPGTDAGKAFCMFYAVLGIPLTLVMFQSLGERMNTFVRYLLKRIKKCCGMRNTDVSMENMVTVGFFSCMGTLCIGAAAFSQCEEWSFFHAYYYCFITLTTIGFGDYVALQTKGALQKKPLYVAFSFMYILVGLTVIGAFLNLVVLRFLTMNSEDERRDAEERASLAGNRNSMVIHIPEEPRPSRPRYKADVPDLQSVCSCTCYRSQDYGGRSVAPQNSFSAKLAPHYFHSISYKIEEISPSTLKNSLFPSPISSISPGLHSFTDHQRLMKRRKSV
hERG rescue: hERG (human) protection from proarrhythmic block; Q12809; CHO-hERG, FluxOR thallium flux, dofetilide IC70 present; activation (rescue from dofetilide block), less the hit threshold, % at 10 µM; hit rate 0.51% among 310,000; AID 1511;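 active = activation above the mean of controls blocked by dofetilide plus 5 SD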;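 also: thallium influx through hERG after potassium depolarization seen as dye fluorescence rise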
Kir21 inh: blocks the mouse Kir2.1 inward-rectifier potassium channel. P35561. HEK293-Kir2.1, FluxOR thallium flux fluorescence; hits give low values. B-score at 10 µM. hit rate 0.85% among 310,000. AID 1672;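 active = fluorescence ratio B-score at or below minus 3 SD of library scores, with starting-brightness B-score within 2 SD, cut at about -4.2 in these data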;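 also: channel flux triggered by added potassium and thallium sulfate stimulus; B-score of peak minus minimum fluorescence over baseline after thallium stimulus; more negative B-score means stronger Kir2.1 block with less thallium influx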
KCNK3 block: human KCNK3 channel inhibition, primary screen | CHO-KCNK3 thallium flux, FluxOR fluorescence; hits give low values | hit rate 0.84% among 340,000 | AID 602410 | B-score at 10 µM;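 active = B-score under library mean minus 4 SD, starting fluorescence ratio at most library mean plus 5 SD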;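 also: more negative B-score means stronger inhibition of thallium flux through KCNK3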
KCNQ1 inh: inhibitors of human KCNQ1 potassium channel; P51787; CHO-K1 KCNQ1, FluxOR thallium flux fluorescence; hits give high values; B-score at 10 µM; hit rate 1.3% among 310,000; AID 2642;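 active = compounds whose thallium flux B-score, printed positive for inhibition, exceeds three library SD while starting fluorescence stays within three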;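 also: channel opened by potassium depolarization with thallium stimulus after 20 min compound exposure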
KCNQ1 act: potentiates or activates the human KCNQ1 potassium channel. hit rate 0.35% among 310,000. CHO-K1 KCNQ1, thallium flux FluxOR fluorescence; hits give high values. B-score at 10 µM;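 active = fluorescence ratio B-score, a plate-corrected score, at least three library SD, with initial intensity B-score within 5 SD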
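Schedule – 37 °C overnight plating, 90-min dark dye load, 20-min compound pretreatment · System – stable KCNQ1 CHO-K1 line · Probe or stimulus – thallium- and potassium-containing depolarizing buffer · Measured by – kinetic FluxOR fluorescence, 10 s baseline plus 110 s post-stimulus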
KCNK9 inh conf: confirmation of human KCNK9 potassium channel inhibitors | HEK293 KCNK9 cells, FluxOR thallium flux fluorescence | hit rate 43% among 4,900 | AID 492992 | inhibition, % at 10 µM | shares compounds with KCNK9 block;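 active = thallium signal inhibited by more than 5 SD of the compound-free buffer control wells, on both duplicate plates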;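 also: 0% = assay buffer control wells without compound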
Kir2-1 spec: mouse Kir2.1 off-target activity of KCNK9 modulators | shares compounds with KCNK9 block | Kir2.1 cells, FluxOR thallium flux fluorescence | inhibition, % at 10 µM | hit rate 4% among 4,900;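 active = thallium signal drop more than 5 SD beyond the mean of the no-compound control wells, seen in both duplicate plates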;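 also: signal is fluorescence rise after thallium addition divided by baseline fluorescence; plate controls were assay buffer only for no effect and full block by chlorpromazine control for full effect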
HEK293 Tl ctr: second counter-screen for KCNK9 modulators: effect in non-induced cells | inhibition, % at 10 µM | shares compounds with KCNK9 block | hit rate 40% among 4,900 | AID 492997 | non-induced KCNK9-HEK293, FluxOR thallium flux;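 active = thallium signal drop beyond 5 SD of the untreated control mean, on both duplicate plates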;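 also: plate controls were buffer only IC0 wells for no effect and SID17386958 at its maximal inhibitory level for full effect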
An asterisk follows results filed as active; i = inactive; . = no result shown. Shown are actives, neighbours in structure and some others; about 3.7% of the full set was active somewhere.

SMILES | KCNK9 block | hERG rescue | Kir21 inh | KCNK3 block | KCNQ1 inh | KCNQ1 act | KCNK9 inh conf | Kir2-1 spec | HEK293 Tl ctr
CC1CC(OC(=O)C2CCN(S(=O)(=O)c3ccc(F)cc3)CC2)C(=O)O1 (stereo not given) | . | . | . | i | . | . | . | . | .
O=S(=O)(/N=C(/c1ccccc1)N1CCOCC1)c1ccc(F)cc1F | . | . | . | i | . | . | . | . | .
CC(=O)c1cccc(NC(=O)C(C)OC(=O)C2CCC2)c1 (stereo not given) | i | -4 | 2.1 | i | i | i | . | . | .
C/C(=N\NC(=O)COc1ccc(C)cc1C(C)C)c1cc2ccccc2o1 | i | 0 | 1.1 | i | i | i | i | i | i
COC(=O)CNC(c1ccccc1)c1cc(Br)ccc1NC(=O)CNC(=O)OCc1ccccc1 (stereo not given) | -15* | -6 | 1.2 | i | i | i | 64%* | i | 32%*
CCc1ccc(-c2cc3c(=O)n(CC(=O)NCCN4CCCCC4C)nc(C)n3n2)cc1 (stereo not given) | i | -12 | -2.3 | i | i | i | . | . | .
CC(C)(c1ccccc1)c1ccc(OCc2ccc(C(=O)O)o2)cc1 | . | . | . | i | . | . | . | . | .
COc1ccc(-c2ccc(SCC(=O)c3ccccc3)nn2)cc1OC | -11* | -17 | 1.8 | i | i | i | 60%* | i | i
Cc1sc(NC(=O)C2CCCCC2)c(C#N)c1-c1ccccc1 | i | -10 | 1.1 | i | i | i | i | i | i
Cc1ccc(CN(C)C(=O)c2c(C)nn(-c3ccccc3)c2C)cc1 | i | 0 | -0.39 | i | i | i | i | i | i
COc1cccc(Nc2nc(-c3ccc4c(c3)OCCO4)cs2)c1 | i | -8 | -0.06 | i | i | i | i | i | i
COc1cc(-c2csc(NC3CCCCC3)n2)cc(OC)c1OC | i | -12 | -0.02 | i | i | i | i | i | i
CC1=NCCN1S(=O)(=O)c1c(C(C)C)cc(C(C)C)cc1C(C)C | -8.3* | -10 | -0.47 | i | i | i | i | i | i
N#CCC(=O)N/N=C/c1c2ccccc2cc2ccccc12 | i | -10 | 0.89 | i | i | i | . | . | .
O=C(O)CC1COc2ccccc2N1C(=O)c1ccccc1Cl (stereo not given) | i | -9 | -0.63 | i | i | i | . | . | .
Cc1cc(C2(c3ccc(O)c(C)c3)OC(=O)c3ccccc32)ccc1O | -12* | -6 | -2 | i | i | i | 55%* | i | i
CSc1ccccc1OCc1cc(C(=O)N(C)Cc2ccc(C)o2)no1 | i | -10 | -1.1 | i | i | i | i | i | i
Cn1sccc1=O | . | . | . | i | . | . | . | . | .
Cc1nc(-c2ccc(S(=O)(=O)Oc3ccccc3Cl)s2)cs1 | i | -10 | 0.07 | i | i | i | . | . | .
CN1CCN(C2=C(Cl)C(=O)C(c3cnc(N4CCCCC4)s3)=C(Cl)C2=O)CC1 | -17* | -48 | -1.8 | i | 16* | i | i | i | 38%*
COc1cc(C2C(C#N)=C(N)Oc3cc(N(C)C)ccc32)cc2c1OCO2 (stereo not given) | -8.6* | -12 | -1.7 | i | i | i | 34%* | i | 54%*
CC(C)(C)C(=O)O/N=C(\N)c1ccc(-c2csnn2)cc1 | i | -9 | -0.06 | i | i | i | . | . | .
CC(C1=C(CCN(C)C)Cc2ccccc21)c1ccccn1 (stereo not given) | . | . | . | i | . | . | . | . | .
Cc1cc(SCC(=O)N/N=C/c2ccc(O)c(O)c2O)c(C)cc1Br | i | -50 | -0.48 | i | i | i | i | i | i
Cn1cc(SCC(=O)N2CCCc3ccccc32)c2ccccc21 | i | -13 | -6.8* | i | i | i | i | 38%* | i
